# Assay results from ChEMBL document CHEMBL1154676, “Synthetic mRNA splicing modulator compounds with in vivo antitumor activity” (J Med Chem, 2009).
# Columns and labels:
# SNB-19 = test: Growth inhibition of human SNB19 cells by sulforhodamine B assay; assay type: functional
# SF-539 = test: Growth inhibition of human SF539 cells by sulforhodamine B assay; assay type: functional
# COLO 205 = test: Growth inhibition of human COLO205 cells by sulforhodamine B assay; assay type: functional
# NCI-H522 = test: Growth inhibition of human NCI-H522 cells by sulforhodamine B assay; assay type: functional
# NCI-H226 = test: Growth inhibition of human NCI-H226 cells by sulforhodamine B assay; assay type: functional
# SR = test: Growth inhibition of human SR cells by sulforhodamine B assay; assay type: functional
# MOLT-4 = test: Cytotoxicity against human MOLT4 cells after 72 hrs by XTT assay; assay type: functional, cell-based; details: MOLT-4, 72 h
# Summary of the method: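 Cells grown at 37 °C, 5% CO2; HFF in DMEM with 10% FBS, PrEC in prostate epithelial growth medium. Adherent lines seeded overnight, suspension lines same day; compounds diluted from DMSO stocks into media at various final concentrations, 72 h exposure. XTT reagent added 4 h, absorbance 490 nm (reference 690 nm). Growth as % of vehicle; IC50 from sigmoidal dose-response fit; mean ± SEM, three independent experiments.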
# Mus musculus [1] = test: Toxicity in NOD/SCID mouse assessed as anemia at 5 to 50 mg/kg, iv and po for 5 days; assay type: organism-based; parameters: dose 5-50 mg/kg, route oral; details: in vivo, 120 h
# Mus musculus [2] = test: Toxicity in NOD/SCID mouse assessed as leukopenia at 5 to 50 mg/kg, […] for 5 days; assay type: organism-based; parameters: dose 5-50 mg/kg; details: in vivo, po, 120 h
# Mus musculus [3] = test: Toxicity in NOD/SCID mouse assessed as globulin level at 5 to 50 mg/kg, […] for 5 days; assay type: organism-based; parameters: dose 5-50 mg/kg; details: in vivo, po, 120 h
# Mus musculus [4] = test: Toxicity in NOD/SCID mouse assessed as blood urea nitrogen level at 5 to 50 mg/kg, iv and po for 5 days; assay type: organism-based; parameters: dose 5-50 mg/kg, route oral; details: in vivo, 120 h
# [5] = Growth inhibition of human MDA-MB-436 cells by sulforhodamine B assay; assay type: functional
# Mus musculus [6] = test: Toxicity in NOD/SCID mouse assessed as amylase level at 5 to 50 mg/kg, iv and po for 5 days; assay type: organism-based; parameters: dose 5-50 mg/kg, route oral; details: in vivo, 120 h
# Mus musculus [7] = test: Toxicity in NOD/SCID mouse assessed as albumin level at 5 to 50 mg/kg, iv and po for 5 days; assay type: organism-based; parameters: dose 5-50 mg/kg, route oral; details: in vivo, 120 h
# Mus musculus [8] = test: Toxicity in NOD/SCID mouse assessed as complete blood counts level at 5 to 50 mg/kg, […] for 5 days; assay type: organism-based; parameters: dose 5-50 mg/kg; details: in vivo, po, 120 h
# T47D = test: Growth inhibition of human T47D cells by sulforhodamine B assay; assay type: functional
# [9] = Growth inhibition of human Hs 578T cells by sulforhodamine B assay; assay type: functional
# SN12C = test: Growth inhibition of human SN12C cells by sulforhodamine B assay; assay type: functional
# 786-0 = test: Growth inhibition of human 786-0 cells by sulforhodamine B assay; assay type: functional
# OVCAR-5 = test: Growth inhibition of human OVCAR5 cells by sulforhodamine B assay; assay type: functional
# OVCAR-4 = test: Growth inhibition of human OVCAR4 cells by sulforhodamine B assay; assay type: functional
# OVCAR-3 = test: Growth inhibition of human OVCAR-3 cells by sulforhodamine B assay; assay type: functional
# UACC-257 = test: Growth inhibition of human UACC257 cells by sulforhodamine B assay; assay type: functional
# SK-MEL-2 = test: Growth inhibition of human SK-MEL-2 cells by sulforhodamine B assay; assay type: functional
# Malme-3M = test: Growth inhibition of human MALME-3M cells by sulforhodamine B assay; assay type: functional
# [10] = read-out: Log10GI50 (converted)
# [11] = read-out: Log10LC50 (converted)
smiles,measurement,setting,value
CC(/C=C/[C@@H]1C[C@]2(CO2)CC(C)(C)O1)=C\C[C@H]1CC[C@@H](NC(=O)/C=C\[C@H](C)OC(=O)C(C)C)CC1,GI50,SNB-19; [10],2 µM
same,CC50,SNB-19; [11],> 100 µM
same,TGI,SNB-19; read-out: Log10TGI (converted),> 100 µM
same,GI50,SF-539; [10],0.372 µM
same,CC50,SF-539; [11],> 100 µM
same,TGI,SF-539; read-out: Log10TGI (converted),18.6 µM
same,GI50,COLO 205; [10],0.263 µM
same,CC50,COLO 205; [11],> 100 µM
same,TGI,COLO 205; read-out: Log10TGI (converted),1.12 µM
same,GI50,NCI-H522; [10],0.316 µM
same,CC50,NCI-H522; [11],5.37 µM
same,TGI,NCI-H522; read-out: Log10TGI (converted),> 100 µM
same,GI50,NCI-H226; [10],2.45 µM
same,CC50,NCI-H226; [11],> 100 µM
same,TGI,NCI-H226; read-out: Log10TGI (converted),> 100 µM
same,GI50,SR; [10],0.0589 µM
same,CC50,SR; [11],> 100 µM
same,TGI,SR; read-out: Log10TGI (converted),0.447 µM
same,IC50,MOLT-4,0.08 µM
same,Activity,Mus musculus [1],Non-toxic
same,Activity,Mus musculus [2],Non-toxic
same,Activity,Mus musculus [3],Non-toxic
same,Activity,Mus musculus [4],Non-toxic
same,GI50,[5]; [10],0.229 µM
same,CC50,[5]; [11],> 100 µM
same,TGI,[5]; read-out: Log10TGI (converted),16.2 µM
same,Activity,Mus musculus [6],Non-toxic
same,Activity,Mus musculus [7],Non-toxic
same,Activity,Mus musculus [8],Non-toxic
same,GI50,T47D; [10],0.389 µM
same,CC50,T47D; [11],> 100 µM
same,TGI,T47D; read-out: Log10TGI (converted),14.5 µM
same,GI50,[9]; [10],0.309 µM
same,CC50,[9]; [11],> 100 µM
same,TGI,[9]; read-out: Log10TGI (converted),45.7 µM
same,GI50,SN12C; [10],1.23 µM
same,CC50,SN12C; [11],> 100 µM
same,TGI,SN12C; read-out: Log10TGI (converted),> 100 µM
same,GI50,786-0; [10],2.63 µM
same,CC50,786-0; [11],> 100 µM
same,TGI,786-0; read-out: Log10TGI (converted),> 100 µM
same,GI50,OVCAR-5; [10],8.32 µM
same,CC50,OVCAR-5; [11],> 100 µM
same,TGI,OVCAR-5; read-out: Log10TGI (converted),> 100 µM
same,GI50,OVCAR-4; [10],1.51 µM
same,CC50,OVCAR-4; [11],> 100 µM
same,TGI,OVCAR-4; read-out: Log10TGI (converted),> 100 µM
same,GI50,OVCAR-3; [10],0.229 µM
same,CC50,OVCAR-3; [11],> 100 µM
same,TGI,OVCAR-3; read-out: Log10TGI (converted),3.47 µM
same,GI50,UACC-257; [10],3.63 µM
same,CC50,UACC-257; [11],> 100 µM
same,TGI,UACC-257; read-out: Log10TGI (converted),45.7 µM
same,GI50,SK-MEL-2; [10],0.257 µM
same,CC50,SK-MEL-2; [11],> 100 µM
same,TGI,SK-MEL-2; read-out: Log10TGI (converted),3.55 µM
same,GI50,Malme-3M; [10],1.38 µM
same,CC50,Malme-3M; [11],> 100 µM
same,TGI,Malme-3M; read-out: Log10TGI (converted),61.7 µM
